Experimental data from different studies.
Each line is one published result; the experiments were not run side by side.
Target: Tyrosine-protein kinase Blk (BLK, Homo sapiens, UniProt P51451)

SMILES	observed	technique	tested at	remaining binding [%]
c1cncc(-c2cccc(Nc3nccc(NC4CCCCC4)n3)c2)c1	binding	competition with immobilised ligand	10 µM	5.8
O=C(NCC1CCOCC1)c1n[nH]cc1NC(=O)c1c(F)cccc1F	binding	competition with immobilised ligand	1 µM	100
COc1cnc(Nc2cccc(S(N)(=O)=O)c2)nc1N1CCN(c2ccccc2)C(=O)C1	binding	competition with immobilised ligand	1 µM	100
CN(C)c1ncc(F)c(-c2cnn3ncccc23)n1	binding		1 µM	90
COc1ccc2c(c1)O[C@H](c1ccc(OC)c(OC)c1)C[C@@H]2NC(=O)C1(c2ccc3c(c2)OC(F)(F)O3)CC1	cell-free assay	competition with immobilised ligand	1 µM	100
Cc1cnc(Nc2ccc(C(=O)N3CCC(N4CCCC4)CC3)cc2)nc1-c1cc2ccccc2s1	binding	competition with immobilised ligand	1 µM	74
c1cnn2ncc(-c3ccnc(N4CCC45COC5)n3)c2c1	binding		1 µM	100
O=C(c1ccc(Nc2nccc(-c3cc4ccccc4s3)n2)cc1)N1CCC(N2CCCC2)CC1	binding	competition with immobilised ligand	1 µM	100
Nc1cnc(N2CCc3cc(S(=O)(=O)Nc4c(F)cc(Cl)cc4F)cc(N4CCCC4=O)c32)nc1	cell-free assay	competition with immobilised ligand	1 µM	100
CCN1CCN(Cc2ccc(C(=O)Nc3ccc(C)c(Oc4ccc5c(c4)CC(=O)N5)c3)cc2C(F)(F)F)CC1	binding	competition with immobilised ligand	1 µM	93
COc1ncc2cc3ccccc3nc2c1C#N	cell-free assay	competition with immobilised ligand	5 µM	87
c1ccc(N2CCN(Cc3nc4ccccc4[nH]3)CC2)nc1	cell-free assay	competition with immobilised ligand	1 µM	100
N[C@@H]1CCN(c2nccc(-c3cnn4ncccc34)n2)C1	binding		1 µM	97
C[C@@H](c1ccc(-n2cnc3c(N)ncnc32)cc1)N1CCc2nn(C)c(Cc3ccccc3)c2C1=O	binding	competition with immobilised ligand	0.1 µM	89
CO[C@@H](C)c1c(Nc2ccc([C@H](N(C)C(=O)C3CCS(=O)(=O)CC3)C(F)(F)F)cc2)cnc2cc(Cl)nn12	cell-free assay	competition with immobilised ligand	1 µM	87
C[C@H]1CCN(c2nccc(-c3cnn4ncccc34)n2)C1	binding		1 µM	100
COc1cc(-c2cn(C3CCc4ccccc4N(CC(F)(F)F)C3=O)nn2)ccc1-n1ccc(C)n1 (stereo not shown)	cell-free assay	competition with immobilised ligand	1 µM	100
O=C(c1ccc(Nc2ncc(Cl)c(-c3cc4ccccc4s3)n2)cc1)N1CCC(N2CCCC2)CC1	binding	competition with immobilised ligand	1 µM	100
F[C@@H]1CCN(c2nccc(-c3cnn4ncccc34)n2)C1	binding		1 µM	100
Cc1c(C(=O)O)cc(-c2ccc(C3CCNCC3)cc2)c2ccc(-c3ccc(C(F)(F)F)cc3)cc12	cell-free assay	competition with immobilised ligand	1 µM	100
COc1ccnn2ncc(-c3ccnc(N(C)C)n3)c12	binding		1 µM	100
FC(F)(F)c1ccc2c(c1)nc(-c1cccnc1)n2C1CC1	cell-free assay	competition with immobilised ligand	1 µM	96
